Active and inactive are the calls of the source.
Legend:
Bacteria [1] = experiment: Inhibition of recombinant full-length bacterial His6-tagged VIM2 (27 to 266 residues) expressed in Escherichia coli BL21 (DE3) cells using FC4-FC5 as substrate assessed as residual activity at 100 uM by fluorescence-based assay
[2] = target: Beta-lactamase TEM (Bacteria) (UniProt P62593); experiment: Inhibition of recombinant N-terminal His-tagged Escherichia coli TEM1 (24 to 286 residues) expressed in Escherichia coli BL21(DE3) at 200 uM using FC5 as substrate
Chain of Beta-lactamase TEM (Bacteria) (P62593 whole entry, the tested form may be a part): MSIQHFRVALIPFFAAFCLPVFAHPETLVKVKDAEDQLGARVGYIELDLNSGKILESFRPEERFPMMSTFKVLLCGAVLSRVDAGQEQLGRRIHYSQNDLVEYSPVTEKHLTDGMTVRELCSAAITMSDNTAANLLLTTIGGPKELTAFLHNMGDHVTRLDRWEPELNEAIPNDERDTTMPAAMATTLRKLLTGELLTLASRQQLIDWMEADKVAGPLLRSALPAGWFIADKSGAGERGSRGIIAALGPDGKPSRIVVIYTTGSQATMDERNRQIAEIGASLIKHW

[3] = target: Beta-lactamase (Escherichia coli K-12) (UniProt P00811); experiment: Inhibition of recombinant Escherichia coli AmpC at 200 uM using FC5 as substrate preincubated at 10 to 300 mins followed by substrate addition
Chain of Beta-lactamase (Escherichia coli K-12) (P00811 whole entry): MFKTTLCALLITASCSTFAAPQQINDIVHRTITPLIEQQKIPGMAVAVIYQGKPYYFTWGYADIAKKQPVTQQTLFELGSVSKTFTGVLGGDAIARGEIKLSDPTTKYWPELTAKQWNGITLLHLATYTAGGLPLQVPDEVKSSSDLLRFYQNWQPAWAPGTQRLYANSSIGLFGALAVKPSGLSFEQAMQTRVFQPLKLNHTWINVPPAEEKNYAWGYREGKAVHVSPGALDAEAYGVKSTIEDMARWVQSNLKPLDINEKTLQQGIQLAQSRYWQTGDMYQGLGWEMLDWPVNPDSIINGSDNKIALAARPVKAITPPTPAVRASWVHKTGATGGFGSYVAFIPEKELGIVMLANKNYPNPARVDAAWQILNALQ

[4] = target: Beta-lactamase CTX-M (Escherichia coli) (UniProt Q9EXV5); experiment: Inhibition of recombinant Escherichia coli EO516 N-terminal His6-tagged CTX-M using FC5 as substrate at 200 uM preincubated at 10 to 300 mins followed by substrate addition
Bacteria [5] = experiment: Inhibition of recombinant bacterial IMP1 expressed in Escherichia coli BL21 (DE3) cells using FC4-FC5 as substrate assessed as residual activity at 100 uM by fluorescence-based assay
Method in brief: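 IMP-1 was incubated with inhibitor for 10 min before substrate was added. Residual activity was calculated from the initial rate of FC5 hydrolysis.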

[6] = target: Beta-lactamase OXA-10 (Pseudomonas aeruginosa) (UniProt P14489); experiment: Inhibition of recombinant Pseudomonas aeruginosa OXA-10 at 200 uM using FC5 as substrate
Chain of Beta-lactamase OXA-10 (Pseudomonas aeruginosa) (P14489 whole entry): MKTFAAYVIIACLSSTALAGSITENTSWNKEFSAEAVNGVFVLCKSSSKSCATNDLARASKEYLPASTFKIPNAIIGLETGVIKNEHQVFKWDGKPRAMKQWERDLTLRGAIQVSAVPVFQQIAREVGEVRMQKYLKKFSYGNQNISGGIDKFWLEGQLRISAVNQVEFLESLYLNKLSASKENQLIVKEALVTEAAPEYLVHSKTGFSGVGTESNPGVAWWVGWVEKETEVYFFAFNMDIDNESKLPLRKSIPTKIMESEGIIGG

[7] = target: Beta-lactamase (Escherichia coli K-12) (UniProt P00811); experiment: Inhibition of recombinant Escherichia coli AmpC assessed as residual activity at 200 uM using FC5 as substrate preincubated at 10 to 300 mins followed by substrate addition
[8] = target: Beta-lactamase OXA-10 (Pseudomonas aeruginosa) (UniProt P14489); experiment: Inhibition of recombinant Pseudomonas aeruginosa OXA-10 using FC5 as substrate assessed as residual activity at 200 uM
[9] = target: T1, Metallo-beta-lactamase type 2 (Bacillus cereus) (UniProt P04190); experiment: Inhibition of recombinant bacterial BC2 expressed in Escherichia coli BL21 (DE3) cells at 100 uM using FC4-FC5 as substrate by fluorescence-based assay
T1 sequence (whole entry): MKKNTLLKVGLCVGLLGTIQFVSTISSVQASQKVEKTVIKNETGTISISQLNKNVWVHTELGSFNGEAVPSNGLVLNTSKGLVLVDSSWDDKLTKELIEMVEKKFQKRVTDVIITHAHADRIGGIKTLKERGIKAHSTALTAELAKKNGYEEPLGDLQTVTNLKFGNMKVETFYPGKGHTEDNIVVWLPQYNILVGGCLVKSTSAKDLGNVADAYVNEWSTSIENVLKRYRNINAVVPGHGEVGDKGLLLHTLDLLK

[10] = target: Metallo-beta-lactamase type 2 (Aeromonas hydrophila) (UniProt P26918); experiment: Inhibition of Aeromonas hydrophila CphA at 100 uM using fluorogenic cephalosporin as substrate
Chain of Metallo-beta-lactamase type 2 (Aeromonas hydrophila) (P26918 whole entry): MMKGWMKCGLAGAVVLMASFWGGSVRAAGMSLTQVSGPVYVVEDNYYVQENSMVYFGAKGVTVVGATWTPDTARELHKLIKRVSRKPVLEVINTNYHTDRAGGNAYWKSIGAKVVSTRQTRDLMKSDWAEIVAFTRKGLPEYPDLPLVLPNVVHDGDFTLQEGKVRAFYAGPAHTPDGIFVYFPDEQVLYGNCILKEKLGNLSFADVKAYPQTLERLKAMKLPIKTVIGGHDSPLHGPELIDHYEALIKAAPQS

Bacteria [11] = experiment: Inhibition of recombinant bacterial NDM1 expressed in Escherichia coli BL21 (DE3) cells at 100 uM using FC5 as fluorogenic reporter substrate preincubated at 10 to 300 mins followed by substrate addition
Bacteria [12] = experiment: Inhibition of recombinant bacterial IMP1 expressed in Escherichia coli BL21 (DE3) cells at 100 uM using FC4-FC5 as substrate by fluorescence-based assay
Bacteria [13] = experiment: Inhibition of recombinant full-length bacterial His6-tagged VIM2 (27 to 266 residues) expressed in Escherichia coli BL21 (DE3) cells at 100 uM using FC4-FC5 as substrate by fluorescence-based assay
Bacteria [14] = experiment: Inhibition of recombinant full-length bacterial His6-tagged SPM1 (29 to 276 residues) expressed in Escherichia coli BL21 (DE3) cells at 100 uM using FC4-FC5 as substrate by fluorescence-based assay
[15] = target: Beta-lactamase TEM (Bacteria) (UniProt P62593); experiment: Inhibition of recombinant N-terminal His-tagged Escherichia coli TEM1 (24 to 286 residues) expressed in Escherichia coli BL21(DE3) using FC5 as substrate assessed as residual activity at 200 uM

Structure (SMILES) | Activity (Bacteria [1]) [%] | inhibition [2] | inhibition [3] | inhibition [4] | Activity (Bacteria [5]) [%] | inhibition [6] | also measured
O=C(O)/C(O)=C/c1ccc(F)cc1 | 100 | inactive | inactive | inactive | 100 | inactive | 
O=P(O)(O)C(S)c1ccc(Br)cc1F (configuration not stated) | 100 | inactive | inactive | inactive | 100 | inactive | 
CN1CCN(NC(=O)CN2C(=O)/C(=C/c3c4ccccc4cc4ccccc34)SC2=S)CC1 |  |  |  |  |  |  | Activity [7]: 1%; Activity [8]: 41%
CC1=N/C(=C\c2ccc(F)cc2)C(=O)O1 | 100 | inactive | inactive | inactive | 100 | inactive | 
O=C(O)C(O)c1ccccc1 (configuration not stated) |  |  |  |  |  |  | inhibition [9]: inactive; inhibition [10]: inactive; inhibition (Bacteria [11]): inactive; inhibition (Bacteria [12]): inactive; inhibition (Bacteria [13]): inactive; inhibition (Bacteria [14]): inactive
O=P(O)(O)C(O)c1ccc(Br)cc1F (configuration not stated) | 100 | inactive | inactive | inactive | 100 | inactive | 
O=C(O)C(O)Cc1ccccc1 (configuration not stated) |  |  |  |  |  |  | inhibition [9]: inactive; inhibition [10]: inactive; inhibition (Bacteria [11]): inactive; inhibition (Bacteria [12]): inactive; inhibition (Bacteria [13]): inactive; inhibition (Bacteria [14]): inactive
O=C(O)/C(S)=C/c1c2ccccc2cc2ccccc12 |  |  |  |  |  |  | Activity [15]: 40%
O=C(O)/C(S)=C/c1ccccc1Cl |  | inactive | inactive | inactive |  | inactive | 
O=C(O)CN1C(=O)/C(=C/c2ccccc2Cl)SC1=S |  | inactive | inactive | inactive |  | inactive | 

From ChEMBL document CHEMBL4118127, “Structure activity relationship studies on rhodanines and derived enethiol inhibitors of metallo-β-lactamases” (Bioorg Med Chem, 2018)
